From ChEMBL document CHEMBL2034843, “3α-Hydroxymasticadienonic acid as an antiproliferative agent that impairs mitochondrial functions” (J Nat Prod, 2012)
Calls of active or inactive are those of the source. The calls are words filed in the database; no cut-off is given here.

Tests used:
Rattus norvegicus [1] = species on record: Rattus norvegicus; experiment: Hepatoprotective activity in rat liver mitochondria assessed as change in mitochondrial pyridine nucleotide redox level at 100 uM after 15 mins by fluorometric analysis in presence of Ca2+
Rattus norvegicus [2] = species on record: Rattus norvegicus; experiment: Induction of mitochondrial dysfunction in rat liver mitochondria assessed as initial uptake of Ca2+ per mg protein at 100 uM measured immediately by spectrophotometric analysis; type: functional
Procedure, shortened: (§1)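 Ca2+ movements in rat liver mitochondria (1 mg protein/mL, 20 °C, succinate/rotenone medium) exposed to 70 μM Ca2+; Ca2+ in mitochondrial pellets measured by atomic absorption spectroscopy, uptake expressed per mg protein.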

Rattus norvegicus [3] = species on record: Rattus norvegicus; experiment: Induction of mitochondrial dysfunction in rat liver mitochondria assessed as decrease in membrane potential at 10 uM by spectrophotometric analysis in presence of 50 uM Ca2+; type: functional; conditions: TDE = time-dependent effect
Procedure, shortened: (§2)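 Membrane potential (ΔΨ) derived from TPP+ distribution across the inner membrane, measured with a TPP+-selective electrode. Ca2+ 50 μM where indicated; cyclosporin A 1 μM where indicated.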

Rattus norvegicus [4] = species on record: Rattus norvegicus; experiment: Induction of mitochondrial dysfunction in Ca2+-stimulated rat liver mitochondria assessed as decrease in SH mitochondrial redox level at 10 uM after 15 mins by absorption spectrophotometric analysis in presence of dithiothreitol; type: functional
Procedure, shortened: (§3)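 Mitochondrial protein thiol oxidation assayed per Santos et al. after 15 min incubation of rat liver mitochondria (1 mg protein/mL, 20 °C, succinate/rotenone standard medium). Results as % reduced thiols, mean ± SD, four independent experiments.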

Rattus norvegicus [5] = species on record: Rattus norvegicus; experiment: Induction of mitochondrial dysfunction in Ca2+-stimulated rat liver mitochondria assessed as decrease in mitochondrial redox level at 10 uM after 15 mins by absorption spectrophotometric analysis in presence of bongkrekic acid; type: functional
Procedure, shortened: as §3

Rattus norvegicus [6] = species on record: Rattus norvegicus; experiment: Induction of mitochondrial dysfunction in rat liver mitochondria assessed as blockage of Ca2+ release at 100 uM by spectrophotometric analysis; type: functional; conditions: in the assay text read “Ca2+ accumulation” for “Ca2+ release”
Procedure, shortened: as §1

A-431 = experiment: Cytotoxicity against human A431cells after 72 hrs by trypan blue assay; type: functional, cell-based; conditions: A-431, 72 h
Procedure, shortened: (§4)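 Cells seeded at 4 × 10^4 per well, grown 24 h, then given fresh medium with a range of concentrations and kept a further 72 h at 37 °C in 5% CO2. Viability was read by trypan blue count. IC50 is the concentration giving 50% fewer cells than control cultures, as mean ± SD of at least four experiments. HeLa were grown in F-12 with 10% heat-inactivated FCS; A-431 and HepG2 in DMEM with 10% FBS.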

Rattus norvegicus [7] = species on record: Rattus norvegicus; experiment: Induction of mitochondrial dysfunction in rat liver mitochondria assessed as apoptosis inducing factor release at 10 uM after 15 mins by Western blot analysis in presence of Ca2+; type: functional
Procedure, shortened: (§5)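 Mitochondria (1 mg protein/mL) held 15 min at 20 °C in standard succinate/rotenone medium with or without Ca2+, then centrifuged 13000g, 10 min, 4 °C. Supernatants concentrated, resolved by SDS-PAGE (15% for cyt c, 10% for AIF) and immunoblotted with mouse anti-cyt c or rabbit anti-AIF.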

Rattus norvegicus [8] = species on record: Rattus norvegicus; experiment: Induction of mitochondrial dysfunction in rat liver mitochondria assessed as cytochrome c release at 10 uM after 15 mins by Western blot analysis in presence of Ca2+; type: functional
Procedure, shortened: as §5

Rattus norvegicus [9] = species on record: Rattus norvegicus; experiment: Induction of mitochondrial dysfunction in rat liver mitochondria assessed as change in membrane potential by spectrophotometric analysis; type: functional
Rattus norvegicus [10] = species on record: Rattus norvegicus; experiment: Induction of mitochondrial dysfunction in rat liver mitochondria assessed as increase in colloid-osmotic swelling at 10 uM by spectrophotometric analysis in presence of 50 uM Ca2+; type: functional
Procedure, shortened: (§6)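 Absorbance change at 540 nm of rat liver mitochondrial suspensions (1 mg protein/mL, 20 °C, succinate/rotenone energized, 250 mM sucrose, 10 mM HEPES pH 7.4, 1 mM phosphate); a fall in absorbance taken as swelling. Ca2+ at 50, 70 or 90 μM as specified, or omitted. Runs repeated at least four times.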

Rattus norvegicus [11] = species on record: Rattus norvegicus; experiment: Induction of mitochondrial dysfunction in rat liver mitochondria assessed as increase in colloid-osmotic swelling at 10 uM by spectrophotometric analysis in presence of 50 uM Ca2+ and dithiothreitol; type: functional
Procedure, shortened: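 Swelling read as the 540 nm absorbance decrease in succinate-energized rat liver mitochondria (1 mg protein/mL, 20 °C, pH 7.4 sucrose/HEPES medium) with 50 μM Ca2+. Added agents where indicated: 1 μM CsA, 5 μM bongkrekic acid, 1 mM ADP, 2 μM ruthenium red, 10 μM NEM, 1 mM DTE. At least five repeats.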

Rattus norvegicus [12] = species on record: Rattus norvegicus; experiment: Induction of mitochondrial dysfunction in rat liver mitochondria assessed as apoptosis inducing factor release at 10 uM after 15 mins by Western blot analysis; type: functional
Procedure, shortened: as §5

Rattus norvegicus [13] = species on record: Rattus norvegicus; experiment: Induction of mitochondrial dysfunction in Ca2+-stimulated rat liver mitochondria assessed as decrease in mitochondrial redox level at 10 uM after 15 mins by absorption spectrophotometric analysis in presence of Ca2+ transport inhibitor ruthedium red; type: functional
Procedure, shortened: as §3

Rattus norvegicus [14] = species on record: Rattus norvegicus; experiment: Induction of mitochondrial dysfunction in rat liver mitochondria assessed as decrease in mitochondrial redox level at 10 uM after 15 mins by absorption spectrophotometric analysis in presence of 50 uM Ca2+; type: functional; design: scale not given: the % may be the effect or the level left
Procedure, shortened: as §3

HeLa = experiment: Cytotoxicity against human HeLa cells after 72 hrs by trypan blue assay; type: functional, cell-based
Procedure, shortened: as §4

Rattus norvegicus [15] = species on record: Rattus norvegicus; experiment: Induction of mitochondrial bioenergetics dysfunction in rat liver mitochondria assessed as decrease in respiratory control index at 25 uM by using clark electrode; type: functional
Procedure, shortened: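 Isolated rat liver mitochondria (1 mg protein/mL), 20 °C, sucrose/HEPES pH 7.4 medium with 5 mM succinate plus 1.25 μM rotenone and 1 mM phosphate. O2 uptake followed with a Clark electrode; 300 μM ADP added to start state 3. RCI = V3/V4 (state 3 over state 4 rate). Five experiments.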

Rattus norvegicus [16] = species on record: Rattus norvegicus; experiment: Induction of mitochondrial dysfunction in Ca2+-stimulated rat liver mitochondria assessed as decrease in mitochondrial redox level at 10 uM after 15 mins by absorption spectrophotometric analysis in presence of ADP; type: functional
Procedure, shortened: as §3

Rattus norvegicus [17] = species on record: Rattus norvegicus; experiment: Induction of mitochondrial dysfunction in rat liver mitochondria assessed as decrease in membrane potential at 100 uM by spectrophotometric analysis in presence of 1 uM MPT inhibitor cyclosporin A; type: functional
Procedure, shortened: as §2

Rattus norvegicus [18] = species on record: Rattus norvegicus; experiment: Induction of mitochondrial dysfunction in rat liver mitochondria assessed as rapid accumulation of Ca2+ at 10 uM by spectrophotometric analysis; type: functional
Procedure, shortened: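 Rat liver mitochondria, isolated by differential centrifugation in sucrose/HEPES/EGTA buffer, were incubated at 1 mg protein/mL and 20 °C. Ca2+ content of mitochondrial pellets was measured by atomic absorption spectroscopy.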

Rattus norvegicus [19] = species on record: Rattus norvegicus; experiment: Induction of mitochondrial dysfunction in rat liver mitochondria assessed as apoptosis inducing factor release at 100 uM after 15 mins by Western blot analysis; type: functional
Procedure, shortened: as §5

Rattus norvegicus [20] = species on record: Rattus norvegicus; experiment: Induction of mitochondrial dysfunction in rat liver mitochondria assessed as increase in mitochondrial swelling at 10 uM by spectrophotometric analysis in presence of 70 uM Ca2+; type: functional
Procedure, shortened: as §6

Rattus norvegicus [21] = species on record: Rattus norvegicus; experiment: Hepatoprotective activity in rat liver assessed as inhibition of colloid-osmotic mitochondrial swelling at 100 uM by spectrophotometric analysis in presence of 90 uM Ca2+; conditions: Mitochondria
Rattus norvegicus [22] = species on record: Rattus norvegicus; experiment: Hepatoprotective activity in rat liver mitochondria assessed as inhibition of Ca2+-induced mitochondrial swelling at > 20 uM by spectrophotometric analysis; type: functional
Procedure, shortened: as §6

Rattus norvegicus [23] = species on record: Rattus norvegicus; experiment: Induction of mitochondrial dysfunction in rat liver mitochondria assessed as decrease in mitochondrial pyridine nucleotide redox level at 10 uM after 15 mins by fluorometric analysis in presence of Ca2+
Rattus norvegicus [24] = species on record: Rattus norvegicus; experiment: Hepatoprotective activity in rat liver mitochondria assessed as inhibition of Ca2+-induced mitochondrial swelling at 100 uM by spectrophotometric analysis; type: functional
Procedure, shortened: as §6

## C/C(=C/CC[C@H](C)[C@@H]1CC[C@]2(C)C3=CC[C@H]4C(C)(C)[C@H](O)CC[C@]4(C)[C@H]3CC[C@@]12C)C(=O)O
Rattus norvegicus [1]
  Activity: Active
Rattus norvegicus [2]
  Activity: 20 nmol
Rattus norvegicus [3]
  Activity: tde
Rattus norvegicus [4]
  Activity: inactive
Rattus norvegicus [5]
  Activity: Active
Rattus norvegicus [6]
  Activity: Active
A-431
  IC50: 40 µM
Rattus norvegicus [7]
  Activity: Active
Rattus norvegicus [8]
  Activity: Active
Rattus norvegicus [9]
  Activity: Dose-dependent effect
Rattus norvegicus [10]
  Activity: Active
Rattus norvegicus [11]
  Activity: inactive
Rattus norvegicus [12]
  Activity: inactive
Rattus norvegicus [13]
  Activity: inactive
Rattus norvegicus [14]
  Activity: 50%
HeLa
  IC50: 28.9 µM
Rattus norvegicus [15]
  Activity: Active
Rattus norvegicus [16]
  Activity: Active
Rattus norvegicus [17]
  Activity: Active
Rattus norvegicus [18]
  Activity: Active
Rattus norvegicus [19]
  Activity: inactive
Rattus norvegicus [20]
  Activity: Active
Rattus norvegicus [21]
  inhibition: Active
Rattus norvegicus [22]
  Activity: Active
Rattus norvegicus [23]
  Activity: Active
Rattus norvegicus [24]
  inhibition: Active
